# Data reported in ChEMBL document CHEMBL2086299, “Melanogenesis inhibitory and fibroblast proliferation accelerating effects of noroleanane- and oleanane-type triterpene oligoglycosides from the flower buds of Camellia japonica” (2012).
# How the values were obtained:
# [1] = Induction of proliferation of neonatal skin fibroblasts assessed as WST-8 formazan accumulation per well at 20 uM after 48 hrs by WST-8 assay relative to control; assay type: functional, Homo sapiens, Skin fibroblast
# Procedure, shortened: (§1)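 Normal human neonatal skin fibroblasts NB1RGB (DMEM 1 g/L glucose, 10% FBS, 37 °C, 5% CO2) seeded 5.0 × 10^4 cells/well in 96-well plates. Incubated 48 h with compound (DMSO, final 0.1%). Water-soluble WST-8 formazan read at 450 nm (ref 655 nm) and expressed as % of vehicle control.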
# [2] = Induction of proliferation of neonatal skin fibroblasts assessed as WST-8 formazan accumulation per well at 10 uM after 48 hrs by WST-8 assay relative to control; assay type: functional, Homo sapiens, Skin fibroblast; procedure, shortened: as §1
# [3] = Induction of proliferation of neonatal skin fibroblasts assessed as protein content per well at 10 uM after 48 hrs by […] relative to control; assay type: functional, Homo sapiens, Skin fibroblast
# Procedure, shortened: (§2)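 Normal human neonatal skin fibroblasts NB1RGB seeded 5.0 × 10^4 cells/well in 96-well plates. Exposed 48 h to compound (DMSO, final 0.1%). Cellular protein content determined by BCA protein assay and expressed as % of vehicle control.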
# [4] = Induction of proliferation of neonatal skin fibroblasts assessed as protein content per well at 20 uM after 48 hrs […] relative to control; assay type: functional, Homo sapiens, Skin fibroblast; procedure, shortened: as §2
# [5] = Induction of proliferation of neonatal skin fibroblasts assessed as WST-8 formazan accumulation per well at 5 uM after 48 hrs by WST-8 assay relative to control; assay type: functional, Homo sapiens, Skin fibroblast; procedure, shortened: as §1
# [6] = Induction of proliferation of neonatal skin fibroblasts assessed as protein content per well at 5 uM after 48 hrs by […] relative to control; assay type: functional, Homo sapiens, Skin fibroblast; procedure, shortened: as §2
# [7] = Antiproliferative activity against mouse B16-4A5 cells at 5 uM after 72 hrs by WST-8 assay; assay type: functional
# Procedure, shortened: (§3)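 Murine B16 melanoma 4A5 cells (DMEM 4.5 g/L glucose, 10% FBS) seeded 5.0 × 10^4 cells/well in 96-well plates and cultured 24 h. Then 72 h with 1 mM theophylline plus compound (DMSO, final 0.1%). Cells washed with PBS, WST-8 formazan read at 450 nm (ref 655 nm). Inhibition (%) = [(A − B)/A] × 100 versus vehicle. Mean ± SEM, n = 4.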
# [8] = Inhibition of melanogenesis in theophylline-stimulated mouse B16-4A5 cells at 20 uM after 72 hrs by microplate reader; assay type: functional; set-up: scale not given: the % may be the effect or the level left
# Procedure, shortened: (§4)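 B16 melanoma 4A5 cells seeded 2.0 × 10^4 cells/well in 24-well plates and cultured 24 h. Then 72 h with compound plus 1 mM theophylline (DMSO, final 0.1%). Cells trypsin/EDTA-harvested, washed, lysed in 1 M NaOH (80 °C, 30 min). Lysate melanin read by OD at 405 nm (ref 655 nm). Inhibition (%) = [(A − B)/A] × 100 versus vehicle. Mean ± SEM, n = 4.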
# [9] = Inhibition of melanogenesis in theophylline-stimulated mouse B16-4A5 cells at 10 uM after 72 hrs by microplate reader; assay type: functional; set-up: scale not given: the % may be the effect or the level left; procedure, shortened: as §4
# [10] = Antiproliferative activity against mouse B16-4A5 cells at 20 uM after 72 hrs by WST-8 assay; assay type: functional; procedure, shortened: as §3
# [11] = Antiproliferative activity against mouse B16-4A5 cells at 10 uM after 72 hrs by WST-8 assay; assay type: functional; procedure, shortened: as §3
# [12] = Inhibition of melanogenesis in theophylline-stimulated mouse B16-4A5 cells at 5 uM after 72 hrs by microplate reader; assay type: functional; set-up: scale not given: the % may be the effect or the level left; procedure, shortened: as §4
# [13] = Inhibition of melanogenesis in theophylline-stimulated mouse B16-4A5 cells at 40 uM after 72 hrs by microplate reader; assay type: functional; set-up: scale not given: the % may be the effect or the level left; procedure, shortened: as §4
# [14] = Induction of proliferation of neonatal skin fibroblasts assessed as WST-8 formazan accumulation per well at 50 uM after 48 hrs by WST-8 assay relative to control; assay type: functional, Homo sapiens, Skin fibroblast; procedure, shortened: as §1
# [15] = Induction of proliferation of neonatal skin fibroblasts assessed as protein content per well at 50 uM after 48 hrs by […] relative to control; assay type: functional, Homo sapiens, Skin fibroblast; procedure, shortened: as §2
Structure (SMILES),Activity [1],Activity [2],Activity [3],Activity [4],Activity [5],Activity [6],Activity [7],Activity [8],Activity [9],Activity [10],Activity [11],Activity [12],Activity [13],Activity [14],Activity [15]
O.O=C1O[C@H]([C@@H](O)CO)C(O)=C1OP(=O)([O-])[O-].[Mg+2],122.8%,123.7%,109.6%,117.4%,109.2%,112.8%,,,,,,,,,
CC1(C)CC[C@]2(O)[C@H](O)C[C@]3(C)C(=CC[C@@H]4[C@@]5(C)CC[C@H](O[C@@H]6O[C@H](C(=O)O)[C@@H](O)[C@H](O[C@@H]7O[C@H](CO)[C@H](O)[C@H](O)[C@H]7O[C@@H]7O[C@H](CO)[C@@H](O)[C@H](O)[C@H]7O)[C@H]6O[C@@H]6O[C@H](CO)[C@H](O)[C@H](O)[C@H]6O)C(C)(C)[C@@H]5CC[C@]43C)[C@@H]2C1 (relative stereo),116.2%,110%,110.6%,114.9%,108.3%,113.9%,1.9%,23.3%,16.7%,13.3%,4.3%,21.9%,,,
CC1(C)CC[C@]2(C=O)[C@H](O)C[C@]3(C)C(=CC[C@@H]4[C@@]5(C)CC[C@H](O[C@@H]6O[C@H](C(=O)O)[C@@H](O)[C@H](O[C@@H]7O[C@H](CO)[C@H](O)[C@H](O)[C@H]7O[C@@H]7O[C@H](CO)[C@@H](O)[C@H](O)[C@H]7O)[C@H]6O[C@@H]6O[C@H](CO)[C@H](O)[C@H](O)[C@H]6O)C(C)(C)[C@@H]5CC[C@]43C)[C@@H]2C1 (relative stereo),102.2%,102.5%,120.3%,110%,102.1%,120.4%,17.4%,91.6%,16.3%,52.8%,55%,-19.7%,,,
OC[C@H]1O[C@@H](Oc2ccc(O)cc2)[C@H](O)[C@@H](O)[C@@H]1O [ARBUTIN],,,,,,,,13.3%,-0.1%,,,,18%,,
CC1(C)CC[C@]2(O)C(=O)C[C@]3(C)C(=CC[C@@H]4[C@@]5(C)CC[C@H](O[C@@H]6O[C@H](C(=O)O)[C@@H](O)[C@H](O[C@@H]7O[C@H](CO)[C@H](O)[C@H](O)[C@H]7O[C@@H]7O[C@H](CO)[C@@H](O)[C@H](O)[C@H]7O)[C@H]6O[C@H]6O[C@@H](CO)[C@@H](O)[C@@H](O)[C@@H]6O)C(C)(C)C5CC[C@]43C)[C@@H]2C1 (stereo not given in full) [CAMELLIOSIDE A],113.6%,114.3%,126.9%,113.8%,114.6%,120.8%,-3.8%,74.9%,36%,19.7%,5.1%,12.1%,,,
CC(=O)O[C@@H]1[C@H](O)[C@@H](O)[C@H](O[C@H]2[C@H](O[C@H]3CC[C@]4(C)[C@H]5CC=C6[C@@H]7CC(C)(C)CC[C@]7(O)C(=O)C[C@@]6(C)[C@]5(C)CC[C@H]4C3(C)C)O[C@H](C(=O)O)[C@@H](O)[C@@H]2O[C@@H]2O[C@H](CO)[C@H](O)[C@H](O)[C@H]2O[C@@H]2O[C@H](CO)[C@@H](O)[C@H](O)[C@H]2O)O[C@@H]1CO [CAMELLIOSIDE B],132.1%,121.5%,130%,130.1%,111.5%,122.3%,11.9%,95%,64.6%,49%,26%,33.1%,,,
CC1(C)CC[C@]2(CO)[C@H](O)C[C@]3(C)C(=CC[C@@H]4[C@@]5(C)CC[C@H](O[C@@H]6O[C@H](C(=O)O)[C@@H](O)[C@H](O[C@@H]7O[C@H](CO)[C@H](O)[C@H](O)[C@H]7O[C@@H]7O[C@H](CO)[C@@H](O)[C@H](O)[C@H]7O)[C@H]6O[C@@H]6O[C@H](CO)[C@H](O)[C@H](O)[C@H]6O)C(C)(C)[C@@H]5CC[C@]43C)[C@@H]2C1 [CAMELLIOSIDE D],108.6%,98.6%,113.1%,94.7%,107.6%,110.7%,16.1%,8.3%,-6.2%,29.5%,16.3%,0.3%,,,
C/C=C(/C)C(=O)O[C@H]1CC(C)(C)C[C@H]2C3=CC[C@@H]4[C@@]5(C)CC[C@H](O[C@@H]6O[C@H](C(=O)O)[C@@H](O)[C@H](O[C@@H]7O[C@H](CO)[C@H](O)[C@H](O)[C@H]7O[C@@H]7O[C@@H](C)[C@H](O)[C@@H](O)[C@H]7O)[C@H]6O[C@@H]6O[C@H](CO)[C@@H](O)[C@H](O)[C@H]6O)C(C)(C)[C@@H]5CC[C@@]4(C)[C@]3(C)[C@@H](O)[C@@H](O)[C@@]12CO [SASANQUASAPONIN III],,16.6%,48.6%,,,,,,,,,,,16.8%,48.8%
C/C=C(\C)C(=O)O[C@H]1CC(C)(C)C[C@H]2C3=CC[C@@H]4[C@@]5(C)CC[C@H](O[C@@H]6O[C@H](C(=O)O)[C@@H](O)[C@H](O[C@@H]7O[C@H](CO)[C@H](O)[C@H](O)[C@H]7O[C@@H]7O[C@@H](C)[C@H](O)[C@@H](O)[C@H]7O)[C@H]6O[C@@H]6O[C@H](CO)[C@@H](O)[C@H](O)[C@H]6O)C(C)(C)[C@@H]5CC[C@@]4(C)[C@]3(C)[C@@H](O)[C@@H](O)[C@@]12CO [SASANQUASAPONIN II],,16.8%,53.9%,,,,,,,,,,,16.5%,48.9%
CCC/C=C\C(=O)O[C@H]1CC(C)(C)C[C@H]2C3=CC[C@@H]4[C@@]5(C)CC[C@H](O[C@@H]6O[C@H](C(=O)O)[C@@H](O)[C@H](O[C@@H]7O[C@H](CO)[C@H](O)[C@H](O)[C@H]7O[C@@H]7O[C@@H](C)[C@H](O)[C@@H](O)[C@H]7O)[C@H]6O[C@@H]6O[C@H](CO)[C@@H](O)[C@H](O)[C@H]6O)C(C)(C)[C@@H]5CC[C@@]4(C)[C@]3(C)[C@@H](O)[C@@H](O)[C@@]12CO [SASANQUASAPONIN I],,34.9%,71.5%,,,,,,,,,,,16.4%,44.8%
C/C=C(\C)C(=O)O[C@H]1[C@H](OC(=O)/C(C)=C/C)[C@]2(CO)[C@H](O)[C@H](O)[C@]3(C)C(=CC[C@@H]4[C@@]5(C)CC[C@H](O[C@@H]6O[C@H](C(=O)O)[C@@H](O)[C@H](O[C@@H]7O[C@H](CO)[C@H](O)[C@H](O)[C@H]7O[C@@H]7O[C@@H](C)[C@H](O)[C@@H](O)[C@H]7O)[C@H]6O[C@@H]6O[C@H](CO)[C@@H](O)[C@H](O)[C@H]6O)C(C)(C)[C@@H]5CC[C@]43C)[C@@H]2CC1(C)C [YUCHASAPONIN A],,16.6%,45.3%,,,,,,,,,,,16.8%,49.4%
